For series [1], the target named is T1, C-C chemokine receptor type 5 (Homo sapiens, UniProt P51681). Put plainly: Binding affinity towards C-C chemokine receptor type 5. An outline of the steps:
(§1)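 CCR5 Ki in nM. Standard error 10%; assay-to-assay variability 2-3-fold.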

The next series has as its system Rattus norvegicus. Nature of the series: Pharmacokinetic characterization measured on oral blood levels in rat at 10 mg/kg (0-6 hr). In kind it is ADME, organism-based. Further details: time < 6 hr, dose 10 mg/kg, route oral. The settings on record: in vivo. In outline:
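Rats given compound orally at 10 mg/kg. Plasma concentrations followed over 6 h. Blood levels expressed as AUC (0-6 h) of the concentration-time plot, in ng/mL h.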

Series [2] relates to U-87 MG. Put plainly: Inhibition of the entry of HIV-1 reporter virus (ADA) into U-87 cells. In kind it is functional, cell-based, U-87MG ATCC. To be noted: Homo sapiens. In outline:
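Single-cycle infectivity assay in U-87 cells with HIV-1 reporter virus (ADA). IC50 is the concentration giving 50% inhibition of viral entry. 95% confidence limit within 1 log; intra-assay variation under 0.5 log.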

Series [3] has as its system U-87 MG. Put plainly: Inhibition of the entry of HIV-1 reporter virus (JrF1) into U-87 cells. Type of series: functional, cell-based, U-87MG ATCC. To be noted: Homo sapiens. An outline of the steps:
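Entry of HIV-1 reporter virus (JrFl) into U-87 cells. IC50 is the concentration inhibiting entry by 50%. 95% confidence limit within 1 log; intra-assay variation under 0.5 log.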

Series [4] in a line: Maximum plasma concentration after oral administration in dog. In kind it is ADME, organism-based, Canis lupus familiaris. Details: route oral. An outline of the steps:
(§2)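 Beagle dogs and cynomolgus monkeys. IV dose 1 mg/kg. Oral dose 3 mg/kg in dog, 10 mg/kg in monkey. Plasma sampled over 0-24 h. […] Bioavailability is dose-corrected from oral vs iv AUC.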

Series [5] is described as follows: Bioavailability in monkey after oral administration. Type of series: ADME, organism-based. To be noted: simiiformes, in vivo, read-out: BA. In outline: as §2
The subject of series [6] is Cynomolgus monkey. Nature of the series: Area under concentration curve in cynomolgus monkey after iv administration. Type of series: ADME, organism-based, Macaca fascicularis. To be noted: in vivo. In outline:
as §2

A short description of series [7]: Plasma concentration after 0 hours of intravenous administration in cunomolgus monkey. Type of series: ADME, organism-based, Macaca fascicularis. The settings on record: cynomolgus monkey. In outline:
as §2

The nature of series [8]: Plasma concentration after 0 hours of intravenous administration in dog. The settings on record: read-out: Co. Type of series: ADME, organism-based, Canis lupus familiaris. An outline of the steps:
as §2

Series [9] has as its target T2, Muscarinic acetylcholine receptor M2 (Homo sapiens, UniProt P08172).
T2 sequence (P08172 whole entry): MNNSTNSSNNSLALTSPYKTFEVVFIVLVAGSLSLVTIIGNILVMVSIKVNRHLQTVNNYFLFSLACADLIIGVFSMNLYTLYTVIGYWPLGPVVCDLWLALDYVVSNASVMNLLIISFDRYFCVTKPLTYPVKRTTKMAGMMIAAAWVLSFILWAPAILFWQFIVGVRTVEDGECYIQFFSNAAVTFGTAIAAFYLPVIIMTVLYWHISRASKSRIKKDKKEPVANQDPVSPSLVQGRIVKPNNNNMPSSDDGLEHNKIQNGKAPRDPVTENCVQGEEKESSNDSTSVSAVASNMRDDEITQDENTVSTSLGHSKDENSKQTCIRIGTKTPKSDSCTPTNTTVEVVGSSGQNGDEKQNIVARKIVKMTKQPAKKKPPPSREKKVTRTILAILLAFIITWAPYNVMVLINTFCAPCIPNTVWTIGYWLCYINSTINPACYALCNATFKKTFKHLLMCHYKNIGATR
Put plainly: Binding affinity against muscarinic acetylcholine receptor M2.

Series [10] deals with Canis familiaris. Put plainly: Area under concentration curve in Beagle dogs after oral administration (0-24 hr). In kind it is ADME, organism-based, Canis lupus familiaris. Further details: time < 24 hr, route oral. The settings on record: dog, in vivo. An outline of the steps:
as §2

Series [11] in a line: Bioavailability in dog after oral administration. The settings on record: in vivo, read-out: BA. Type of series: ADME, organism-based, Canis lupus familiaris. An outline of the steps:
as §2

For series [12], the system named is Cynomolgus monkey. Nature of the series: Area under concentration curve in cynomolgus monkey after oral administration. To be noted: in vivo. In kind it is ADME, organism-based, Macaca fascicularis. An outline of the steps:
as §2

Series [13] deals with T1, C-C chemokine receptor type 5. Nature of the series: Binding affinity at C-C chemokine receptor type 5. In outline:
as §1

Series [14] is described as follows: Time required for the maximum plasma concentration in rat blood levels at 10 mg/kg. In kind it is ADME, organism-based. Details: dose 10 mg/kg.
The test system of series [15] is Canis familiaris. Put plainly: Area under concentration curve in Beagle dogs after iv administration (0-24 hr). Type of series: ADME, organism-based, Canis lupus familiaris. Details: time < 24 hr, route intravenous. To be noted: dog, in vivo. In outline:
as §2

Series [16] can be described thus: Maximum plasma concentration after oral administration in monkey. In kind it is ADME, organism-based. Further details: route oral. To be noted: simiiformes. In outline: as §2
The nature of series [17]: Time required for the maximum plasma concentration in rat. Type of series: ADME, organism-based.
Series [18] in a line: Half life determined after iv administration to dog. To be noted: in vivo. In kind it is ADME, organism-based, Canis lupus familiaris. An outline of the steps: as §2
Series [19] can be described thus: Plasma concentration after 6 hours of oral administration in rat. Type of series: ADME, organism-based. The settings on record: read-out: C6h.
Series [20] in a line: Half life determined after iv administration to monkey. In kind it is ADME, organism-based. The settings on record: simiiformes, in vivo. In outline:
as §2

Series [21] deals with T1, C-C chemokine receptor type 5. Nature of the series: Inhibitory activity against C-C chemokine receptor type 5. In outline: as §1

T1 sequence (P51681 whole entry): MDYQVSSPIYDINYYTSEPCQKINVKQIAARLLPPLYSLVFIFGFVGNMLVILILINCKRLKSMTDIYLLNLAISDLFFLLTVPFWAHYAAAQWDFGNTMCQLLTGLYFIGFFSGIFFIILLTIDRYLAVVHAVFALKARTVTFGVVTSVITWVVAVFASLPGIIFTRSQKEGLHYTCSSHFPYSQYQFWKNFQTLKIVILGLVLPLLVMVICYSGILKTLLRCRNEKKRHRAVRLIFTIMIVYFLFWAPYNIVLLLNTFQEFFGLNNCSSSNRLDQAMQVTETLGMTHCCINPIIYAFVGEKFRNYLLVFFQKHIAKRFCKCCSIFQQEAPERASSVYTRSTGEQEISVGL

In the case of `Cc1cccc(C)c1C(=O)N1CCC(N2CCN(Cc3ccc(I)cc3)CC2)CC1`, affinity in series [1] was put at a Ki of 440 nM.

Molecule `Cc1cccc(O)c1C(=O)N1CCC(C)(N2CCN([C@@H](C)c3ccc(C(F)(F)F)cc3)[C@@H](C)C2)CC1` gave a Ki in series [1] of 5 nM. In the series with Rattus norvegicus, this molecule displayed an area under the curve (AUC) of 2540 ng·h/mL. The molecule also came in with an IC50 in the series with U-87 MG [2] of 3.2 nM.

In turn, `Cc1cccc(O)c1C(=O)N1CCC(C)(N2CCN([C@@H](C)c3ccc(S(C)(=O)=O)cc3)[C@@H](C)C2)CC1` gave a Ki in series [1] of 15 nM. Further, the area under the curve (AUC) in the series with Rattus norvegicus was found to be 384 ng·h/mL. In addition, the IC50 in the series on U-87 MG [2] worked out at 4 nM.

For `Cc1cccc(C)c1C(=O)N1CCC(N2CCN([C@@H](C)c3ccc(I)cc3)[C@@H](C)C2)CC1`, in [1], the Ki was 20 nM. In the series with U-87 MG [3], this molecule had an IC50 of 7 nM.

`C[C@H]1CN(C2(C)CCN(C(=O)c3c(N)cccc3Cl)CC2)CCN1[C@@H](C)c1ccc(S(C)(=O)=O)cc1` returned a Ki in [1] of 5 nM. The molecule further registered an AUC in the series on Rattus norvegicus of 447 ng·h/mL. The molecule further returned an IC50 with U-87 MG [2] of 0.8 nM.

As for `Cc1cccc(C)c1C(=O)N1CCC(C)(N2CCN([C@@H](C)c3ccc(S(C)(=O)=O)cc3)[C@@H](C)C2)CC1`, the Ki in series [1] is 3 nM. Besides, the half-inhibitory concentration (IC50) in the series on U-87 MG [2] amounted to 0.5 nM.

`C[C@H]1CN(C2(C)CCN(C(=O)c3c(N)cccc3Cl)CC2)CCN1[C@@H](C)c1ccc(I)cc1` gave a Ki in series [1] of 12 nM. In addition, in the series on Rattus norvegicus, the AUC was determined as 1980 ng·h/mL. In the series on U-87 MG [2], the IC50 stood at 2 nM.

With `Cc1ccnc(C)c1C(=O)N1CCC(C)(N2CCN([C@@H](C)c3ccc(C(F)(F)F)cc3)[C@@H](C)C2)CC1`, the Cmax in [4] turned out to be 226 ng/mL; in series [16] it was 281 ng/mL. Besides, the figures for the bioavailability in series [5] and in series [11] were 27.5% and 33%, respectively. In addition, the AUC came to 3900 ng·h/mL in the series on Rattus norvegicus; 996 ng·h/mL in the series on Cynomolgus monkey [6]; 1580 ng·h/mL in the series on Canis familiaris [10]; 2740 ng·h/mL in the series on Cynomolgus monkey [12]; 1610 ng·h/mL in the series on Canis familiaris [15]. Besides, in the series with U-87 MG [2], half-maximal inhibition (IC50) required 0.5 nM. The same molecule registered a C0 at 0 h in series [7] of 390 ng/mL. Further, the concentration at 0 h in series [8] came out at 346 ng/mL. Further, the Ki worked out at 2500 nM in series [9] and 2.3 nM in series [13]. Also, the Tmax in series [14] worked out at 1.5 h.

Molecule `Cc1cccc(C)c1C(=O)N1CCC(C)(N2CCN(Cc3ccc(I)cc3)CC2)CC1` had a Ki in series [1] of 62 nM.

In series [1], `Cc1cccc(C)c1C(=O)N1CCC(C)(N2CCN([C@@H](C)c3ccc(C(F)(F)F)cc3)[C@@H](C)C2)CC1` had a Ki of 1 nM. This molecule also displayed an AUC with Rattus norvegicus of 922 ng·h/mL. Moreover, the IC50 in the series with U-87 MG [2] was found to be 0.4 nM.

On to `Cc1cccc(C)c1C(=O)N1CCC(C)(N2CCN([C@@H](C)c3ccc(I)cc3)[C@@H](C)C2)CC1`, for which the Ki in series [1] is 5 nM. The AUC in the series with Rattus norvegicus is 822 ng·h/mL. Moreover, the IC50 with U-87 MG [2] came out at 1 nM.

The molecule `Cc1cccc(C)c1C(=O)N1CCC(N2CCN(Cc3ccc(I)cc3)[C@@H](C)C2)CC1` came in with a Ki in series [1] of 30 nM.

Consider `Cc1cc[n+]([O-])c(C)c1C(=O)N1CCC(C)(N2CCN([C@@H](C)c3ccc(C(F)(F)F)cc3)[C@@H](C)C2)CC1`, for which the Cmax in series [4] was 690 ng/mL; in series [16], 1420 ng/mL. Also, the results for the bioavailability in series [5] and in [11] were 59% and 65%, respectively. For the same molecule, in series [17], the Tmax was determined as 2.5 h. Further, the AUC turned out to be 9240 ng·h/mL in the series with Rattus norvegicus; 2610 ng·h/mL with Cynomolgus monkey [6]; 6290 ng·h/mL in the series with Canis familiaris [10]; 15400 ng·h/mL in the series on Cynomolgus monkey [12]; 3240 ng·h/mL with Canis familiaris [15]. Besides, the IC50 in the series with U-87 MG [2] stood at 1 nM. Moreover, the Ki in [9] came out at 250 nM; in [13] it was 7 nM. Also, the half-life in series [18] was 6 h; in [20] it was 4 h. For the same molecule, in [19], the concentration at 6 h was found to be 1300 ng/mL.

Consider `Cc1cccc(C)c1C(=O)N1CCC(N2CCN([C@@H](C)c3ccc(Br)cc3)[C@@H](C)C2)CC1`, for which, in series [21], the IC50 came out at 6 nM. The molecule also displayed a Ki in series [1] of 23 nM.

Molecule `C[C@H]1CN(C2(C)CCN(C(=O)c3c(N)cccc3Cl)CC2)CCN1[C@@H](C)c1ccc(C(F)(F)F)cc1` gave an inhibition constant Ki in series [1] of 5 nM. In the series with Rattus norvegicus, this molecule had an AUC of 1870 ng·h/mL. For the same molecule, it took 1.2 nM to reach half-maximal inhibition in the series on U-87 MG [2] (IC50).

On to `Cc1cccc(C)c1C(=O)N1CCC(C)(N2CCN(Cc3ccc(I)cc3)[C@@H](C)C2)CC1`, for which the Ki in series [1] was found to be 8 nM. Further, in the series on U-87 MG [3], the IC50 stood at 2.7 nM.

In [1], `Cc1cccc(C)c1C(=O)N1CCC(N2CCN([C@@H](C)c3ccccc3)[C@@H](C)C2)CC1` had a Ki of 275 nM.

Regarding `Cc1cccc(O)c1C(=O)N1CCC(C)(N2CCN([C@@H](C)c3ccc(I)cc3)[C@@H](C)C2)CC1`, in series [1], the affinity, expressed as Ki, was 7 nM. Also, the AUC with Rattus norvegicus was found to be 2810 ng·h/mL. For the same molecule, half-maximal inhibition with U-87 MG [2] (IC50) required 1 nM.

The term Ki denotes a measure of affinity in units of concentration, obtained from inhibition or displacement. For orientation: AUC means the area under the concentration-time curve, a measure of exposure. For orientation: IC50 means the concentration that gives 50% inhibition. For orientation: Cmax means the highest concentration seen after dosing. By Tmax is commonly meant the time from dosing to the highest level. As usually defined, the half-life is the time needed for the level to fall by half in the phase considered.

These data come from ChEMBL document CHEMBL1134622, “Piperazine-based CCR5 antagonists as HIV-1 inhibitors. II. Discovery of 1-[(2,4-dimethyl-3-pyridinyl)carbonyl]-4- methyl-4-[3(S)-methyl-4-[1(S)-[4-(trifluoromethyl)phenyl]ethyl]-1-piperazinyl]- piperidine N1-oxide (Sch-350634), an orally bioavailable, potent CCR5 antagonist” (J Med Chem, 2001).
